pIC50: −log10 of the molar value. Calls of active or inactive are those of the source. The calls are words filed in the database; no cut-off is given here.
Legend:
SK-OV-3 [1] = assay: Antiproliferative activity against human SKOV3 cells assessed as reduction in cell viability after 48 hrs by CCK8 assay; format: functional, cell-based; details: SK-OV-3, 48 h
Method in brief: (§1)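 Cells were seeded at 5000/well and grown 24 h at 37 °C, 5% CO2. They were then exposed 48 h to compound diluted from DMSO into medium (final DMSO <0.4%). CCK-8 was added for 1 h and absorbance read at 540 nm. IC50 came from the viability vs concentration (nM) curve, in triplicate.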

MCF7 = assay: Antiproliferative activity against human MCF7 cells assessed as reduction in cell viability after 48 hrs by CCK8 assay; format: functional, cell-based; details: MCF7, 48 h; method in brief: as §1
[2] = target: T1, Serine/threonine-protein kinase mTOR (Homo sapiens, UniProt P42345); assay: Inhibition of mTOR (unknown origin) using ULight-4E-BP1 peptide substrate measured after 1 hr by Lance Ultra assay
Method in brief: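 mTOR (10 nM final) was reacted with ULight-4E-BP1 peptide (50 nM final) and ATP in kinase buffer for 1 h at room temperature.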

U-87 MG [3] = assay: Antiproliferative activity against human U87MG cells assessed as reduction in cell viability after 48 hrs by CCK8 assay; format: functional, cell-based, U-87MG ATCC; method in brief: as §1
PC-3 = assay: Antiproliferative activity against human PC3 cells assessed as reduction in cell viability after 48 hrs by CCK8 assay; format: functional, cell-based; details: PC-3, 48 h; method in brief: as §1
[4] = target: T2, Phosphatidylinositol 4,5-bisphosphate 3-kinase catalytic subunit alpha isoform (Homo sapiens, UniProt P42336); assay: Inhibition of PI3Kalpha (unknown origin) using PIP2 as substrate measured after 1 hr by Kinase-Glo luminescent assay
[5] = target: T2, Phosphatidylinositol 4,5-bisphosphate 3-kinase catalytic subunit alpha isoform; assay: Inhibition of PI3Kalpha in human U87MG cells assessed as reduction in S6 phosphorylation at Ser235/236 after 24 hrs by Western blot analysis; format: cell-based
Method in brief: (§2)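 U87MG cells were treated at indicated concentrations for 24 h at 37 °C, then lysed in RIPA with protease/phosphatase inhibitors and 1 mM PMSF. Lysates were run on SDS–PAGE and PVDF blots probed overnight at 4 °C for AKT, pAKT Ser473, pAKT Thr308, S6RP and pS6RP Ser235/236. HRP secondary was used with chemiluminescent detection.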

[6] = Half life in pooled human liver microsomes at 50 uM pretreated for 5 mins followed by NADPH addition and measured after 120 mins by HPLC analysis; format: ADME, microsome
Method in brief: (§3)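 Pooled adult male and female human liver microsomes at 1 mg/mL in 0.1 M Tris-HCl pH 7.4, with test compound at 50 μM final. Mixtures were preincubated 5 min at 37 °C, then started with NADPH regenerating system. Reactions were stopped at 120 min with cold methanol, centrifuged, and analysed by HPLC.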

[7] = target: T2, Phosphatidylinositol 4,5-bisphosphate 3-kinase catalytic subunit alpha isoform; assay: Inhibition of PI3Kalpha in human U87MG cells assessed as reduction in AKT phosphorylation at T308 residue at 20 to 200 nM after 24 hrs by Western blot analysis relative to control; format: cell-based; method in brief: as §2
[8] = Mean residence time in Beagle dog at 1 mg/kg, po administered as single dose via gavage; format: ADME, organism-based, Canis lupus familiaris; details: in vivo
Method in brief: (§4)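 Three male Beagle dogs (9–10 months, 9–10 kg) given 1 mg/kg by oral gavage as a solution in physiological saline with 5% DMSO. Blood was drawn at 0.25–24 h and spun within 1 h (1000 × g, 4 °C, 15 min). Plasma was stored at -20 °C. t1/2 and AUC0–24 were obtained by model-independent analysis, and Cmax and MRT directly from the plasma concentration–time data.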

U-87 MG [9] = assay: Antitumor activity against human U87MG cells xenografted in Balb/c mouse assessed as tumor growth inhibition at 3 mg/kg, ig administered daily for 10 days relative to control; format: functional, U-87MG ATCC; details: po, 240 h, read-out: TGI
Method in brief: (§5)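 Female BALB/c nude mice (6–7 weeks, 16–20 g, SPF, 5 groups of 5) were implanted subcutaneously with 5×10^6 U87MG cells. At 100–150 mm³ they were randomized and dosed intragastrically once daily for 10 days. Body weight was recorded twice every 3 days. Tumor volume was taken as V = 1/2ab² (a length, b width).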

[10] = Half life in Beagle dog at 1 mg/kg, po administered as single dose via gavage; format: ADME, organism-based, Canis lupus familiaris; details: in vivo; method in brief: as §4
[11] = target: T1, Serine/threonine-protein kinase mTOR; assay: Potency index, ratio of AZD8055 IC50 to test compound IC50 for mTOR (unknown origin)
U-87 MG [12] = assay: Antitumor activity against human U87MG cells xenografted in Balb/c mouse assessed as tumor growth inhibition at 10 mg/kg, ig administered daily for 10 days relative to control; format: functional, U-87MG ATCC; details: po, 240 h, read-out: TGI; method in brief: as §5
[13] = target: T2, Phosphatidylinositol 4,5-bisphosphate 3-kinase catalytic subunit alpha isoform; assay: Inhibition of PI3Kalpha in human U87MG cells assessed as reduction in AKT phosphorylation at T308 residue at 2 nM after 24 hrs by Western blot analysis relative to control; format: cell-based; method in brief: as §2
[14] = Cmax in Beagle dog at 1 mg/kg, po administered as single dose via gavage; format: ADME, organism-based, Canis lupus familiaris; design: dose 1 mg/kg, route oral; details: in vivo; method in brief: as §4
[15] = AUC (0 to 24 hrs) in Beagle dog at 1 mg/kg, po administered as single dose via gavage; format: ADME, organism-based, Canis lupus familiaris; design: time < 24 hr, dose 1 mg/kg, route oral; details: in vivo; method in brief: as §4
[16] = Unbound clearance in pooled human liver microsomes at 50 uM pretreated for 5 mins followed by NADPH addition and measured after 120 mins by HPLC analysis; format: ADME, microsome; details: 2 h; method in brief: as §3
[17] = target: T2, Phosphatidylinositol 4,5-bisphosphate 3-kinase catalytic subunit alpha isoform; assay: Inhibition of PI3Kalpha in human U87MG cells assessed as reduction in AKT phosphorylation at S473 residue at 20 to 200 nM after 24 hrs by Western blot analysis relative to control; format: cell-based; method in brief: as §2
[18] = target: T2, Phosphatidylinositol 4,5-bisphosphate 3-kinase catalytic subunit alpha isoform; assay: Potency index, ratio of AZD8055 IC50 to test compound IC50 for PI3Kalpha (unknown origin)
Mus musculus = assay: Toxicity in Balb/c mouse xenografted with human U87MG cells assessed as body weight loss at 3 to 30 mg/kg, ig administered daily for 10 days measured twice every 3 days during compound dosing; format: organism-based; details: in vivo, po; method in brief: as §5
U-87 MG [19] = assay: Antitumor activity against human U87MG cells xenografted in Balb/c mouse assessed as tumor growth inhibition at 30 mg/kg, ig administered daily for 10 days relative to control; format: functional, U-87MG ATCC; details: po, 240 h, read-out: TGI; method in brief: as §5
U-87 MG [20] = assay: Antitumor activity against human U87MG cells xenografted in ig dosed Balb/c mouse assessed as tumor growth inhibition administered daily for 10 days; format: functional, organism-based; details: U-87MG ATCC; method in brief: as §5
SK-OV-3 [21] = assay: Potency index, ratio of AZD8055 IC50 to test compound IC50 for human SKOV3 cells; format: functional
[22] = target: T2, Phosphatidylinositol 4,5-bisphosphate 3-kinase catalytic subunit alpha isoform; assay: Inhibition of PI3Kalpha in human U87MG cells assessed as reduction in AKT phosphorylation at S473 residue at 2 nM after 24 hrs by Western blot analysis relative to control; format: cell-based; method in brief: as §2

T2 sequence (P42336 whole entry, canonical isoform): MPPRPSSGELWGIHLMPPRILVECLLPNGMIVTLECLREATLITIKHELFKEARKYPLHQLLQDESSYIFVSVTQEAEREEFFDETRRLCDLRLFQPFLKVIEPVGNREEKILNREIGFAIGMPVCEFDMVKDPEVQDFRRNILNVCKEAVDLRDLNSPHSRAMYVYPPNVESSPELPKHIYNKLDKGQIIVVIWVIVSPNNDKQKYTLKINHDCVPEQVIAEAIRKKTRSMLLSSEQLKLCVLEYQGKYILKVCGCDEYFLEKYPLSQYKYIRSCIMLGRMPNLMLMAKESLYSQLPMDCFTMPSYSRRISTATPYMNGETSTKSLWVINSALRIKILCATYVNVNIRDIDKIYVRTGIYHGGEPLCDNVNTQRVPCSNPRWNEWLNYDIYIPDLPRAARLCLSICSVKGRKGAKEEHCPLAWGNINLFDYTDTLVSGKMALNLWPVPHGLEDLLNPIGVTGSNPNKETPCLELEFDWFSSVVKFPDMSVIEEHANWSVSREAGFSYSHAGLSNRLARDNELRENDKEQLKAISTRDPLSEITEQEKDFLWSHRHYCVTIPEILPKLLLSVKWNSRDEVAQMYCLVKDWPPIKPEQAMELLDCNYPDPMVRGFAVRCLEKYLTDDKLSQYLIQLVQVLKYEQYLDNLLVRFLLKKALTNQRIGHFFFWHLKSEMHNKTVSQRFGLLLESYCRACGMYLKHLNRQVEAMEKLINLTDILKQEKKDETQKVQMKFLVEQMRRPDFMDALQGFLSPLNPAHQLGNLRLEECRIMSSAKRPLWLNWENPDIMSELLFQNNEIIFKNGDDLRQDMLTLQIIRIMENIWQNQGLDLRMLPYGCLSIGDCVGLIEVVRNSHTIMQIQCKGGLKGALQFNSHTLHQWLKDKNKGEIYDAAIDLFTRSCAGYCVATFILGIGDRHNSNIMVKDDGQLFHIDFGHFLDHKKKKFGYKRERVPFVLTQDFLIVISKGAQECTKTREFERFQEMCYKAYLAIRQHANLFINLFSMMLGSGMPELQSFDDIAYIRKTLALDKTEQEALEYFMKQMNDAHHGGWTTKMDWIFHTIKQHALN

COc1ccc(-c2ccc3c(N4CCOCC4)nc(CC#N)nc3n2)cc1CO
pIC50 (SK-OV-3 [1]): 7.26
pIC50 (MCF7): 6.73
pIC50 [2]: 7.06
pIC50 (U-87 MG [3]): 7.04
pIC50 (PC-3): 7.18
pIC50 [4]: < 5.00

CNC(=O)c1cccc(-c2ccc3c(N4CCOC[C@@H]4C)nc(C(C)(C)C)nc3n2)c1
pIC50 (SK-OV-3 [1]): 7.23
pIC50 (MCF7): 7.51
pIC50 [2]: 7.14
pIC50 (U-87 MG [3]): 7.49
pIC50 (PC-3): 6.96
pIC50 [4]: 5.89

COc1ccc(-c2ccc3c(N4CCOCC4)nc(C(N)=O)nc3n2)cc1CO
pIC50 (SK-OV-3 [1]): 6.19
pIC50 (MCF7): < 6.00
pIC50 [2]: 7.32
pIC50 (U-87 MG [3]): 6.09
pIC50 (PC-3): < 6.00
pIC50 [4]: 5.49

COc1ccc(-c2ccc3c(N4CCOCC4)nc(CN)nc3n2)cc1CO
pIC50 (SK-OV-3 [1]): < 6.00
pIC50 (MCF7): < 6.00
pIC50 [2]: 6.84
pIC50 (U-87 MG [3]): < 6.00
pIC50 (PC-3): < 6.00
pIC50 [4]: < 5.00

COc1ccc(-c2ccc3c(N4CCOC[C@@H]4C)nc(C(C)(C)C)nc3n2)cc1CO
inhibition [5]: Dose-dependent effect
half-life at 50 µM [6]: 0.515 h
pIC50 (SK-OV-3 [1]): 8.15
inhibition [7]: 100%
MRT [8]: 4.3 h
inhibition in vivo at 3 mg/kg (U-87 MG [9]): 28%
half-life [10]: 5.4 h
pIC50 (MCF7): 8.22
Ratio IC50 [11]: 4
inhibition in vivo at 10 mg/kg (U-87 MG [12]): 64%
inhibition [13]: Active
Cmax [14]: 288 ng/mL
AUC(0-t) at 24 h [15]: 857 ng·h/mL
CL free [16]: 28.1 µL/min/mg
pIC50 [2]: 8.70
inhibition [17]: 100%
Ratio IC50 [18]: 10
Activity (Mus musculus): Non-Toxic
inhibition in vivo at 30 mg/kg (U-87 MG [19]): 83%
TGI (U-87 MG [20]): Dose-dependent effect
Ratio IC50 (SK-OV-3 [21]): 8
pIC50 (U-87 MG [3]): 8.49
pIC50 (PC-3): 7.64
pIC50 [4]: 6.40
inhibition [22]: Active

COc1ccc(-c2ccc3c(N4CCOC[C@@H]4C)nc(C(C)C)nc3n2)cc1CO
pIC50 (SK-OV-3 [1]): 7.35
pIC50 (MCF7): 7.27
pIC50 [2]: 8.00
pIC50 (U-87 MG [3]): 7.47
pIC50 (PC-3): 6.81
pIC50 [4]: 5.52

COc1ccc(-c2ccc3c(N4CCOCC4)nc(CS(C)(=O)=O)nc3n2)cc1CO
pIC50 (SK-OV-3 [1]): < 6.00
pIC50 (MCF7): < 6.00
pIC50 [2]: < 6.30
pIC50 (U-87 MG [3]): < 6.00
pIC50 (PC-3): < 6.00
pIC50 [4]: < 5.00

COc1ccc(-c2ccc3c(N4CCOCC4)nc(C(CO)CO)nc3n2)cc1CO
pIC50 (SK-OV-3 [1]): < 6.00
pIC50 (MCF7): < 6.00
pIC50 [2]: < 6.30
pIC50 (U-87 MG [3]): < 6.00
pIC50 (PC-3): < 6.00
pIC50 [4]: < 5.00

COc1ccc(-c2ccc3c(N4CCOC[C@@H]4C)nc(C4=CCOCC4)nc3n2)cc1CO
pIC50 (SK-OV-3 [1]): 6.90
pIC50 (MCF7): 6.65
pIC50 [2]: 7.52
pIC50 (U-87 MG [3]): 7.07
pIC50 (PC-3): 6.67
pIC50 [4]: < 5.00

COc1ccc(-c2ccc3c(N4CCOCC4)nc(C#N)nc3n2)cc1CO
pIC50 (SK-OV-3 [1]): 6.18
pIC50 (MCF7): < 6.00
pIC50 [2]: 7.49
pIC50 (U-87 MG [3]): 6.04
pIC50 (PC-3): < 6.00
pIC50 [4]: 5.59

COc1ccc(-c2ccc3c(N4CCOC[C@@H]4C)nc(N4CCOC[C@@H]4C)nc3n2)cc1CO [AZD-8055]
half-life at 50 µM [6]: 0.35 h
pIC50 (SK-OV-3 [1]): 7.26
MRT [8]: 3.1 h
half-life [10]: 4.5 h
pIC50 (MCF7): 7.57
inhibition in vivo at 10 mg/kg (U-87 MG [12]): 59%
Cmax [14]: 228 ng/mL
AUC(0-t) at 24 h [15]: 787 ng·h/mL
CL free [16]: 28.6 µL/min/mg
pIC50 (U-87 MG [3]): 7.67
pIC50 (PC-3): 7.44

COc1ccc(-c2ccc3c(N4CCOC[C@@H]4C)nc(C4CCOCC4)nc3n2)cc1CO
pIC50 (SK-OV-3 [1]): 6.93
pIC50 (MCF7): 6.35
pIC50 [2]: 7.28
pIC50 (U-87 MG [3]): 7.03
pIC50 (PC-3): 6.32
pIC50 [4]: < 5.00

COc1ccc(-c2ccc3c(N4CCOC[C@@H]4C)nc(C)nc3n2)cc1CO
pIC50 (SK-OV-3 [1]): 7.31
pIC50 (MCF7): 7.11
pIC50 [2]: 7.02
pIC50 (U-87 MG [3]): 7.04
pIC50 (PC-3): 7.18
pIC50 [4]: < 5.00

COc1ccc(-c2ccc3c(N4CCOC[C@@H]4C)nc(CC(OC)OC)nc3n2)cc1CO
pIC50 (SK-OV-3 [1]): 7.28
pIC50 (MCF7): 7.14
pIC50 [2]: 7.54
pIC50 (U-87 MG [3]): 7.05
pIC50 (PC-3): 6.79
pIC50 [4]: < 5.00
